According to ChEMBL document CHEMBL3259701, “Siderophore receptor-mediated uptake of lactivicin analogues in gram-negative bacteria” (J Med Chem, 2014):
In brackets after ≈: the same amount, converted by molar mass.

Assays:
Escherichia coli [1] = experiment: Antibacterial activity against Escherichia coli EC-28 by CLSI broth microdilution method; assay type: functional
Pseudomonas aeruginosa [2] = experiment: Antibacterial activity against Pseudomonas aeruginosa PAO1 by CLSI broth microdilution method; assay type: functional
Pseudomonas aeruginosa [3] = experiment: Antibacterial activity against Pseudomonas aeruginosa 1091-05 by CLSI broth microdilution method; assay type: functional
Klebsiella pneumoniae = experiment: Antibacterial activity against Klebsiella pneumoniae KP-3700 by CLSI broth microdilution method; assay type: functional
Acinetobacter baumannii = experiment: Antibacterial activity against Acinetobacter baumannii AB-3167 by CLSI broth microdilution method; assay type: functional
[4] = biological target: Penicillin-binding protein 1A (Pseudomonas aeruginosa PAO1, UniProt Q07806); experiment: Displacement of fluorescent Bocillin FL from N-terminal His tagged Pseudomonas aeruginosa PAO1 PBP1a (residues 36 to 822) expressed in Escherichia coli BL21 (Gold cells)
[5] = Displacement of fluorescent Bocillin FL from Pseudomonas aeruginosa PBP1b
[6] = Displacement of fluorescent Bocillin FL from Pseudomonas aeruginosa PBP2
[7] = Displacement of fluorescent Bocillin FL from Pseudomonas aeruginosa PBP3
Escherichia coli [8] = experiment: Antibacterial activity against Escherichia coli DH5alpha expressing beta-lactamase SHV-5 by CLSI broth microdilution method; assay type: functional; conditions: DH5[alpha]
Escherichia coli [9] = experiment: Antibacterial activity against Escherichia coli DH5alpha expressing beta-lactamase SHV-12 by CLSI broth microdilution method; assay type: functional; conditions: DH5[alpha]
Escherichia coli [10] = experiment: Antibacterial activity against Escherichia coli DH5alpha expressing beta-lactamase TEM-1 by CLSI broth microdilution method; assay type: functional; conditions: DH5[alpha]
Escherichia coli [11] = experiment: Antibacterial activity against Escherichia coli DH5alpha expressing beta-lactamase TEM-24 by CLSI broth microdilution method; assay type: functional; conditions: DH5[alpha]
Escherichia coli [12] = experiment: Antibacterial activity against Escherichia coli DH5alpha expressing beta-lactamase CTX-M-15 by CLSI broth microdilution method; assay type: functional; conditions: DH5[alpha]
Escherichia coli [13] = experiment: Antibacterial activity against Escherichia coli DH5alpha expressing beta-lactamase VIM-2 by CLSI broth microdilution method; assay type: functional; conditions: DH5[alpha]
Escherichia coli [14] = experiment: Antibacterial activity against Escherichia coli DH5alpha expressing beta-lactamase NDM-1 by CLSI broth microdilution method; assay type: functional; conditions: DH5[alpha]
Escherichia coli [15] = experiment: Antibacterial activity against Escherichia coli DH5alpha expressing beta-lactamase OXA-24/40 by CLSI broth microdilution method; assay type: functional; conditions: DH5[alpha]
Escherichia coli [16] = experiment: Antibacterial activity against Escherichia coli DH5alpha expressing beta-lactamase OXA-58 by CLSI broth microdilution method; assay type: functional; conditions: DH5[alpha]
Escherichia coli [17] = experiment: Antibacterial activity against Escherichia coli DH5alpha expressing beta-lactamase KPC-3 by CLSI broth microdilution method; assay type: functional; conditions: DH5[alpha]
Escherichia coli [18] = experiment: Antibacterial activity against Escherichia coli DH5alpha by CLSI broth microdilution method; assay type: functional; conditions: DH5[alpha]
Escherichia coli [19] = experiment: Antibacterial activity against Escherichia coli DH5alpha harboring pUCP26 empty vector by CLSI broth microdilution method; assay type: functional; conditions: DH5[alpha]
Escherichia coli [20] = experiment: Ratio of MIC for Escherichia coli DH5alpha expressing beta-lactamase OXA-24/40 to MIC for Escherichia coli DH5alpha harboring pUCP26 empty vector; assay type: functional, DH5[alpha]
Procedure, shortened: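 Isogenic E. coli panel in which each strain was engineered to express a single common β-lactamase. MIC for the OXA-24/40 strain was divided by the MIC for the empty-vector control strain. MICs were obtained by CLSI broth microdilution.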

Chain of Penicillin-binding protein 1A (Q07806 whole entry, the tested form may be a part): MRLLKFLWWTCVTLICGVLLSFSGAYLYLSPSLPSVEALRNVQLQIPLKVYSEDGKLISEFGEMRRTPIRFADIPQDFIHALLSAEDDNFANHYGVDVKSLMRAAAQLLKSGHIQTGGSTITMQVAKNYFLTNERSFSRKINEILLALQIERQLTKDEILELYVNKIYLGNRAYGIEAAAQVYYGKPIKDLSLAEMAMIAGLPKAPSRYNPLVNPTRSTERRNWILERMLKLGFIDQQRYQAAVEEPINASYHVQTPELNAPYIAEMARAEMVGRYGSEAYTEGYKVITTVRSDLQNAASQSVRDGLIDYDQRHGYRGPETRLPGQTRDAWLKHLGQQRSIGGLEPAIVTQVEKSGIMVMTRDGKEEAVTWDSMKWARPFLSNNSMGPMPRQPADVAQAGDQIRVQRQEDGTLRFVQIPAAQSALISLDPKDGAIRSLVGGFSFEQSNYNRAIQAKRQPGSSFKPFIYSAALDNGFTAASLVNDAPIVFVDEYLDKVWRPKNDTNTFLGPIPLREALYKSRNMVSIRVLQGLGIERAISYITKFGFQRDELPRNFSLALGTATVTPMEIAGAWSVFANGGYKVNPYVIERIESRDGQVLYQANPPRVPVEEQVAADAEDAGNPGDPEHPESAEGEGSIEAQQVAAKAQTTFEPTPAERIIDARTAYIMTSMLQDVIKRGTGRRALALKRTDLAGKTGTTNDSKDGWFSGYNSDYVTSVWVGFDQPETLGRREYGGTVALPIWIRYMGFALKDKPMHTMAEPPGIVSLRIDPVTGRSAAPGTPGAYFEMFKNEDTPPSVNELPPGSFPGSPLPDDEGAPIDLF

For CC(C)(O/N=C(\C(=O)N[C@H]1CON(C2(C(=O)O)C[C@H](NC(=O)OCc3ccccc3)C(=O)O2)C1=O)c1csc(N)n1)C(=O)O (some centres undefined), the MIC (Escherichia coli [1]) was > 64 µg/mL, the MIC (Pseudomonas aeruginosa [2]) was > 64 µg/mL and the MIC (Pseudomonas aeruginosa [3]) was > 64 µg/mL. For the same molecule, the MIC (Klebsiella pneumoniae) was > 64 µg/mL, the MIC (Acinetobacter baumannii) was > 64 µg/mL and the IC50 [4] was 65 nM. It also gave an IC50 [5] of 1740 nM and an IC50 [6] of 33300 nM.

For C[C@H]1[C@H](NC(=O)/C(=N\OC(C)(C)C(=O)O)c2csc(N)n2)C(=O)N1S(=O)(=O)O [AZTREONAM], the IC50 [4] was 3340 nM, the IC50 [5] was 2870 nM and the IC50 [6] was > 300000 nM. For the same molecule, the IC50 [7] was 8 nM.

CC(C)(O/N=C(\C(=O)N[C@H]1CON(C2(C(=O)O)C[C@@H](NC(=O)c3cc(=O)c(O)cn3O)C(=O)O2)C1=O)c1csc(N)n1)C(=O)O (some centres undefined) showed an MIC (Escherichia coli [1]) of 1 µg/mL (≈ 1.53 µM), an MIC (Pseudomonas aeruginosa [2]) of 16 µg/mL (≈ 24.5 µM) and an MIC (Pseudomonas aeruginosa [3]) of 2 µg/mL (≈ 3.06 µM). The MIC (Klebsiella pneumoniae) was 16 µg/mL (≈ 24.5 µM), the MIC (Acinetobacter baumannii) was 0.5 µg/mL (≈ 0.765 µM) and the IC50 [4] was 46 nM. For the same molecule, the IC50 [5] was 820 nM, the IC50 [6] was 6410 nM and the IC50 [7] was 65 nM.

For CC1(C)S[C@@H]2[C@H](NC(=O)[C@H](N)c3ccccc3)C(=O)N2[C@H]1C(=O)O [AMPICILLIN], the MIC (Escherichia coli [8]) was > 64 µg/mL, the MIC (Escherichia coli [9]) was > 64 µg/mL and the MIC (Escherichia coli [10]) was > 64 µg/mL. For the same molecule, the MIC (Escherichia coli [11]) was > 64 µg/mL, the MIC (Escherichia coli [12]) was > 64 µg/mL and the MIC (Escherichia coli [13]) was > 64 µg/mL. The MIC (Escherichia coli [14]) was > 64 µg/mL, the MIC (Escherichia coli [15]) was 32 µg/mL (≈ 91.6 µM) and the MIC (Escherichia coli [16]) was > 64 µg/mL. It also gave an MIC (Escherichia coli [17]) of 64 µg/mL (≈ 183 µM).

In the case of CC(C)(O/N=C(\C(=O)N[C@H]1CON(C2(C(=O)O)C[C@@H](NC(=O)OCc3ccccc3)C(=O)O2)C1=O)c1csc(N)n1)C(=O)O (some centres undefined), the MIC (Escherichia coli [1]) is reported as > 64 µg/mL, the MIC (Pseudomonas aeruginosa [2]) is reported as > 64 µg/mL and the MIC (Pseudomonas aeruginosa [3]) is reported as > 64 µg/mL. The MIC (Klebsiella pneumoniae) was > 64 µg/mL, the MIC (Acinetobacter baumannii) was > 64 µg/mL and the IC50 [4] was 110 nM. For the same molecule, the IC50 [5] was 2440 nM and the IC50 [6] was 47100 nM.

With CC1(C)[C@H](NC(=O)/C(=N\OCc2cc(=O)c(O)cn2O)c2csc(N)n2)C(=O)N1OS(=O)(=O)O the MIC (Escherichia coli [18]) was 0.125 µg/mL (≈ 0.241 µM), the MIC (Escherichia coli [19]) was 0.125 µg/mL (≈ 0.241 µM) and the MIC (Escherichia coli [8]) was > 64 µg/mL. The MIC (Escherichia coli [9]) was > 64 µg/mL, the MIC (Escherichia coli [10]) was 0.03 µg/mL (≈ 0.0579 µM) and the MIC (Escherichia coli [11]) was > 64 µg/mL. The MIC (Escherichia coli [12]) was 1 µg/mL (≈ 1.93 µM), the MIC (Escherichia coli [13]) was 0.03 µg/mL (≈ 0.0579 µM) and the MIC (Escherichia coli [14]) was 0.06 µg/mL (≈ 0.116 µM). The MIC (Escherichia coli [15]) was 0.125 µg/mL (≈ 0.241 µM), the MIC (Escherichia coli [16]) was 0.125 µg/mL (≈ 0.241 µM) and the MIC (Escherichia coli [17]) was 0.125 µg/mL (≈ 0.241 µM).

With CC(C)(O/N=C(\C(=O)N[C@H]1CON(C2(C(=O)O)CCC(=O)O2)C1=O)c1csc(N)n1)C(=O)O (some centres undefined) the MIC (Escherichia coli [18]) was 0.25 µg/mL (≈ 0.515 µM), the MIC (Escherichia coli [19]) was 0.25 µg/mL (≈ 0.515 µM) and the MIC (Escherichia coli [8]) was 0.5 µg/mL (≈ 1.03 µM). The MIC (Escherichia coli [9]) was 0.25 µg/mL (≈ 0.515 µM), the MIC (Escherichia coli [10]) was 0.25 µg/mL (≈ 0.515 µM) and the MIC (Escherichia coli [11]) was 0.5 µg/mL (≈ 1.03 µM). The MIC (Escherichia coli [12]) was 0.5 µg/mL (≈ 1.03 µM), the MIC (Escherichia coli [13]) was 0.25 µg/mL (≈ 0.515 µM) and the MIC (Escherichia coli [14]) was 0.5 µg/mL (≈ 1.03 µM). The MIC (Escherichia coli [15]) was 1 µg/mL (≈ 2.06 µM), the MIC (Escherichia coli [16]) was 0.25 µg/mL (≈ 0.515 µM) and the MIC (Escherichia coli [17]) was 0.5 µg/mL (≈ 1.03 µM). It also gave a Ratio (Escherichia coli [20]) of 4, an MIC (Pseudomonas aeruginosa [2]) of 32 µg/mL (≈ 65.9 µM) and an MIC (Pseudomonas aeruginosa [3]) of 32 µg/mL (≈ 65.9 µM). It also gave an MIC (Klebsiella pneumoniae) of 4 µg/mL (≈ 8.24 µM), an MIC (Acinetobacter baumannii) of 32 µg/mL (≈ 65.9 µM) and an IC50 [4] of 46 nM. It also gave an IC50 [5] of 1230 nM, an IC50 [6] of 33300 nM and an IC50 [7] of 92 nM.

Work on CC(C)(O/N=C(\C(=O)N[C@H]1CON(C2(C(=O)O)C[C@H](NC(=O)c3cc(=O)c(O)cn3O)C(=O)O2)C1=O)c1csc(N)n1)C(=O)O (some centres undefined) yielded an MIC (Escherichia coli [1]) of 1 µg/mL (≈ 1.53 µM), an MIC (Pseudomonas aeruginosa [2]) of 2 µg/mL (≈ 3.06 µM) and an MIC (Pseudomonas aeruginosa [3]) of 64 µg/mL (≈ 97.9 µM). For the same molecule, the MIC (Klebsiella pneumoniae) was 8 µg/mL (≈ 12.2 µM), the MIC (Acinetobacter baumannii) was 0.5 µg/mL (≈ 0.765 µM) and the IC50 [4] was 46 nM. For the same molecule, the IC50 [5] was 820 nM, the IC50 [6] was 3700 nM and the IC50 [7] was 92 nM.

In the case of CC[C@H](O)Cn1c(-c2cc(=O)c(O)c[nH]2)nn(S(=O)(=O)[N-]C(=O)N2C[C@H](NC(=O)/C(=N\OC(C)(C)C(=O)[O-])c3csc(N)n3)C2=O)c1=O.[Na+].[Na+], the MIC (Escherichia coli [18]) is reported as 0.125 µg/mL, the MIC (Escherichia coli [19]) is reported as 0.125 µg/mL and the MIC (Escherichia coli [8]) is reported as 0.5 µg/mL. For the same molecule, the MIC (Escherichia coli [9]) was 0.25 µg/mL, the MIC (Escherichia coli [10]) was 0.03 µg/mL and the MIC (Escherichia coli [11]) was 0.125 µg/mL. It also gave an MIC (Escherichia coli [12]) of 0.25 µg/mL, an MIC (Escherichia coli [13]) of 0.015 µg/mL and an MIC (Escherichia coli [14]) of 0.03 µg/mL. The MIC (Escherichia coli [15]) was 0.25 µg/mL, the MIC (Escherichia coli [16]) was 0.125 µg/mL and the MIC (Escherichia coli [17]) was 0.06 µg/mL.

For Nc1nc(/C(=N/OCc2cc(=O)c(O)cn2O)C(=O)N[C@H]2CON(C3(C(=O)O)CCC(=O)O3)C2=O)cs1 (some centres undefined), the MIC (Escherichia coli [18]) was 1 µg/mL (≈ 1.86 µM), the MIC (Escherichia coli [19]) was 0.5 µg/mL (≈ 0.929 µM) and the MIC (Escherichia coli [8]) was 32 µg/mL (≈ 59.4 µM). For the same molecule, the MIC (Escherichia coli [9]) was 16 µg/mL (≈ 29.7 µM), the MIC (Escherichia coli [10]) was 1 µg/mL (≈ 1.86 µM) and the MIC (Escherichia coli [11]) was 4 µg/mL (≈ 7.43 µM). The MIC (Escherichia coli [12]) was 4 µg/mL (≈ 7.43 µM), the MIC (Escherichia coli [13]) was 0.5 µg/mL (≈ 0.929 µM) and the MIC (Escherichia coli [14]) was 1 µg/mL (≈ 1.86 µM). It also gave an MIC (Escherichia coli [15]) of 1 µg/mL (≈ 1.86 µM), an MIC (Escherichia coli [16]) of 1 µg/mL (≈ 1.86 µM) and an MIC (Escherichia coli [17]) of 1 µg/mL (≈ 1.86 µM). It also gave an MIC (Escherichia coli [1]) of 2 µg/mL (≈ 3.71 µM), an MIC (Pseudomonas aeruginosa [2]) of 8 µg/mL (≈ 14.9 µM) and an MIC (Pseudomonas aeruginosa [3]) of 4 µg/mL (≈ 7.43 µM). For the same molecule, the MIC (Klebsiella pneumoniae) was 32 µg/mL (≈ 59.4 µM), the MIC (Acinetobacter baumannii) was 0.5 µg/mL (≈ 0.929 µM) and the IC50 [4] was 46 nM. The IC50 [5] was 2460 nM, the IC50 [6] was 22200 nM and the IC50 [7] was 140 nM.
